Columns and labels:
Blood [1] = assay: Inhibition of U46619-induced platelet aggregation in human blood after 3 mins by turbidimetric assay; format: functional, tissue-based; settings: 0.05 h
How it was run: (§1)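 Washed human platelets were prepared from ACD-anticoagulated blood of healthy volunteers who had taken no drugs for two weeks. They were resuspended at 3 × 10⁸/ml in Tyrode's solution with Ca²⁺ 2 mM, glucose 11.1 mM and BSA 3.5 mg/ml. Platelets were preincubated with DMSO (0.5%) or compound at 37 °C for 3 min, stirring at 1200 rpm. Inducers were arachidonic acid, collagen, U46619 or thrombin (0.1 U/ml). Aggregation was read by light transmission. IC50 is mean ± SEM, n = 3.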

Blood [2] = assay: Inhibition of thrombin-induced platelet aggregation in human blood after 3 mins by turbidimetric assay; settings: 0.05 h
Blood [3] = assay: Inhibition of collagen-induced platelet aggregation in human blood after 3 mins by turbidimetric assay; settings: 0.05 h
Blood [4] = assay: Inhibition of arachidonic acid-induced platelet aggregation in human blood after 3 mins by turbidimetric assay; format: functional, tissue-based; settings: 0.05 h; how it was run: as §1
Platelet [5] = assay: Inhibition of arachidonic acid-induced TxB2 formation in human platelet at 200 uM per 3 x 10^8 platelets by immunoassay; format: functional
How it was run: (§2)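 Washed human platelets were suspended in Tyrode's solution with Ca²⁺, glucose and BSA and preincubated with DMSO or compound at 37 °C for 3 min. Arachidonic acid was then added. After 5 min the reaction was stopped with EDTA (2 mM) plus indomethacin. Samples were centrifuged for 3 min at 13,000 rpm. Supernatant TxB2 was measured by enzyme immunoassay and expressed per 3 × 10⁸ platelets. Values are mean ± SEM, n = 3.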

Platelet [6] = assay: Inhibition of arachidonic acid-induced TxB2 formation in human platelet at 0.5 uM per 3 x 10^8 platelets by immunoassay; format: functional; how it was run: as §2
Platelet [7] = assay: Inhibition of arachidonic acid-induced TxB2 formation in human platelet at 1 uM per 3 x 10^8 platelets by immunoassay; format: functional; how it was run: as §2

IC50 (Blood [1]) [µM]	IC50 (Blood [2]) [µM]	IC50 (Blood [3]) [µM]	IC50 (Blood [4]) [µM]	Structure (SMILES)	Activity (Platelet [5]) [ng]	Activity (Platelet [6]) [ng]	Activity (Platelet [7]) [ng]
> 100	> 100	50.4	7.1	CCCCOC(=O)c1ccc(Cl)cc1NC(=O)c1ccccc1Br	–	–	–
–	> 100	62.5	10.4	CCCOC(=O)c1ccc(C)cc1NC(=O)c1ccccc1OC	–	–	–
–	–	7.8	1.6	CCCOC(=O)c1ccc(C)cc1NC(=O)c1ccccc1Cl	–	–	–
> 100	> 100	153	150	CC(=O)Oc1ccccc1C(=O)O [ASPIRIN]	26.68	–	–
–	> 100	25.1	2	CCCOC(=O)c1ccc(F)cc1NC(=O)c1ccccc1C	–	–	–
> 100	> 100	0.4	0.12	COc1ccc2c(c1)c(CC(=O)O)c(C)n2C(=O)c1ccc(Cl)cc1 [INDOMETHACIN]	–	3.09	–
> 100	> 100	–	0.9	CCOC(=O)c1ccc(Cl)cc1NC(=O)c1c(F)cccc1F	–	–	–
> 100	> 100	8.51	82.2	CC(C)OC(=O)c1ccc(Cl)cc1NC(=O)c1ccccc1Cl	–	–	–
> 100	> 100	11.1	6	CCCNC(=O)c1ccc(Cl)cc1NC(=O)c1ccccc1OC	–	–	–
> 100	> 100	> 100	> 100	CCCCOC(=O)c1ccc(Cl)cc1NC(=O)c1ccccc1OC	–	–	–
–	–	11	4.1	CCOC(=O)c1ccc(F)cc1NC(=O)c1ccccc1Cl	–	–	–
–	> 100	20.1	5.8	CCCOC(=O)c1ccc(C)cc1NC(=O)c1ccccc1C	–	–	–
–	–	36.1	21.1	CCOC(=O)c1ccc(F)cc1NC(=O)c1ccccc1C	–	–	–
> 100	> 100	28.8	> 100	CC(C)OC(=O)c1ccc(Cl)cc1NC(=O)c1c(F)cccc1F	–	–	–
–	> 100	16.7	3.3	CCCOC(=O)c1ccc(F)cc1NC(=O)c1ccccc1Br	–	–	–
–	> 100	> 100	> 100	CCCOC(=O)c1ccc([N+](=O)[O-])cc1NC(=O)c1ccccc1OC	–	–	–
> 100	> 100	8.7	1.9	CCCNC(=O)c1ccc(Cl)cc1NC(=O)c1ccccc1F	–	–	–
–	–	27.3	3.1	CCCOC(=O)c1ccc(C)cc1NC(=O)c1ccccc1Br	–	–	–
–	> 100	3.5	4.7	CCCOC(=O)c1ccc([N+](=O)[O-])cc1NC(=O)c1ccccc1F	–	–	–
–	> 100	8	4.7	CCCOC(=O)c1ccc([N+](=O)[O-])cc1NC(=O)c1ccccc1C	–	–	–
–	> 100	11.3	0.9	CCCOC(=O)c1ccc(C)cc1NC(=O)c1ccccc1F	–	–	–
> 100	> 100	46.4	4.9	CCOC(=O)c1ccc(Cl)cc1NC(=O)c1ccccc1OC	–	–	–
–	> 100	9.3	1.6	CCCOC(=O)c1ccc(F)cc1NC(=O)c1ccccc1Cl	–	–	–
> 100	> 100	29.7	38.4	CCCOC(=O)c1ccc(Cl)cc1NC(=O)c1c(Cl)cccc1Cl	–	–	–
> 100	> 100	36.7	> 100	CC(C)OC(=O)c1ccc(Cl)cc1NC(=O)c1ccccc1F	–	–	–
–	> 100	14.5	1.6	CCCOC(=O)c1ccc(F)cc1NC(=O)c1ccccc1F	–	–	–
> 100	> 100	3.4	12.6	COC(=O)c1ccc(Cl)cc1NC(=O)c1c(Cl)cccc1Cl	–	–	–

IC50 (Blood [1]) [µM]	IC50 (Blood [2]) [µM]	IC50 (Blood [3]) [µM]	IC50 (Blood [4]) [µM]	Structure (SMILES)	Activity (Platelet [5]) [ng]	Activity (Platelet [6]) [ng]	Activity (Platelet [7]) [ng]
> 100	> 100	19.5	2.1	CCCCOC(=O)c1ccc(Cl)cc1NC(=O)c1ccccc1Cl	–	–	–
> 100	> 100	–	0.7	COC(=O)c1ccc(Cl)cc1NC(=O)c1c(F)cccc1F	–	61.18	29.48
–	> 100	33.2	31.5	CCCOC(=O)c1ccc(F)cc1NC(=O)c1ccccc1OC	–	–	–
> 100	> 100	3.4	1.5	CCCNC(=O)c1ccc(Cl)cc1NC(=O)c1ccccc1Br	–	–	–
> 100	> 100	20.1	3.8	CCOC(=O)c1ccc(Cl)cc1NC(=O)c1ccccc1F	–	–	–
> 100	> 100	> 100	23.4	CCCOC(=O)c1ccc(Cl)cc1NC(=O)c1ccccc1OC	–	–	–
> 100	> 100	> 100	> 100	CCCCOC(=O)c1ccc(Cl)cc1NC(=O)c1c(Cl)cccc1Cl	–	–	–
> 100	> 100	2.3	0.7	CCCOC(=O)c1ccc(Cl)cc1NC(=O)c1ccccc1Cl	–	62.56	32.52
> 100	> 100	9.5	3.5	CCCOC(=O)c1ccc(Cl)cc1NC(=O)c1ccccc1Br	–	–	–
> 100	> 100	1	3.5	CCCCNC(=O)c1ccc(Cl)cc1NC(=O)c1c(F)cccc1F	–	–	–
> 100	> 100	15.9	4.9	CCOC(=O)c1ccc(Cl)cc1NC(=O)c1ccccc1C	–	–	–
> 100	> 100	4.1	3.4	CCCNC(=O)c1ccc(Cl)cc1NC(=O)c1ccccc1Cl	–	–	–
> 100	> 100	2.2	3.5	CCCCNC(=O)c1ccc(Cl)cc1NC(=O)c1ccccc1F	–	–	–
> 100	> 100	13.9	3.6	CCOC(=O)c1ccc(Cl)cc1NC(=O)c1ccccc1Br	–	–	–
> 100	48.8	–	0.5	CCCOC(=O)c1ccc(Cl)cc1NC(=O)c1c(F)cccc1F	–	45.47	7.74
> 100	> 100	1.1	3.4	CCCCNC(=O)c1ccc(Cl)cc1NC(=O)c1ccccc1Cl	–	–	–
–	> 100	4.9	2.5	CCCOC(=O)c1ccc([N+](=O)[O-])cc1NC(=O)c1ccccc1Br	–	–	–
> 100	> 100	21.8	1.5	CCCCOC(=O)c1ccc(Cl)cc1NC(=O)c1c(F)cccc1F	–	–	–
> 100	> 100	32.1	3	CCCCOC(=O)c1ccc(Cl)cc1NC(=O)c1ccccc1F	–	–	–
> 100	> 100	7.6	1	CCOC(=O)c1ccc(Cl)cc1NC(=O)c1ccccc1Cl	–	–	–
–	> 100	2.9	2	CCCOC(=O)c1ccc([N+](=O)[O-])cc1NC(=O)c1ccccc1Cl	–	–	–
> 100	> 100	10.3	8.4	CCCNC(=O)c1ccc(Cl)cc1NC(=O)c1ccccc1C	–	–	–
> 100	> 100	11.6	1.6	CCCOC(=O)c1ccc(Cl)cc1NC(=O)c1ccccc1F	–	–	–
> 100	> 100	8.3	2.2	CCCOC(=O)c1ccc(Cl)cc1NC(=O)c1ccccc1C	–	–	–
> 100	> 100	76.2	4.7	CCCCOC(=O)c1ccc(Cl)cc1NC(=O)c1ccccc1C	–	–	–
> 100	> 100	1	2.9	CCCNC(=O)c1ccc(Cl)cc1NC(=O)c1c(F)cccc1F	–	–	–
> 100	> 100	32.3	68.3	CCOC(=O)c1ccc(Cl)cc1NC(=O)c1c(Cl)cccc1Cl	–	–	–

From ChEMBL document CHEMBL1150253, “Synthesis and anti-platelet evaluation of 2-benzoylaminobenzoate analogs” (Bioorg Med Chem, 2008)
